HGIII-sPLA2 inh = Blocks human group III sPLA2 activity; AID 743126; QFRET BODIPY PC-A2 liposome hydrolysis, fluorescence; inhibition, % at 12.2 µM; hit rate 0.56% among 370,000; Q9NZ20;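 active = inhibition above mean plus 3 SD of compounds lying within the high and low control bounds, cut at about 19% in these data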;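 also: 0% = median of test compound wells and 100% = no enzyme DMSO wells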
Target sequence (Q9NZ20 whole entry, looked up): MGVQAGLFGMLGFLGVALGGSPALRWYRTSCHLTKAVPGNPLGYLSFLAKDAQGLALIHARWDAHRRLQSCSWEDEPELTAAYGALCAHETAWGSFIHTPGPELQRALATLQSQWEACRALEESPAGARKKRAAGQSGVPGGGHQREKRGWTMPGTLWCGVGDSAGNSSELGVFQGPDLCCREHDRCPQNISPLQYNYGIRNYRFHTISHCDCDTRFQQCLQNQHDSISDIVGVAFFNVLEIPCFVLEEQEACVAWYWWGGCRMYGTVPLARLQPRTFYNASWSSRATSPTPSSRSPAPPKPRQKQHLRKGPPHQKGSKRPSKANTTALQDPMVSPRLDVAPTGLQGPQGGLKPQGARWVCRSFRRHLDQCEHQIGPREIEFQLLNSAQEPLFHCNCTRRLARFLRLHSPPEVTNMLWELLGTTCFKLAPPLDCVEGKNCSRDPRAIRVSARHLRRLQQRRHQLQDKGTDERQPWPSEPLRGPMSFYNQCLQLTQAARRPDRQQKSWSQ
DAGLB inh = diacylglycerol lipase beta (human) inhibition; inhibition, % at 5.17 µM; AID 504411; hit rate 0.059% among 340,000; Q8NCG7; HEK293T DAGLB membrane lysate, EnzChek fluorogenic substrate; in the data active = inhibition above about 34%;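 also: 0% = enzyme with vehicle and 100% = wells lacking enzyme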
PLC-beta3 inh = PLC-beta3 (human) inhibition, primary screen; Q01970; Purified PLC-beta3, fluorogenic substrate, fluorescence; hit rate 0.18% among 370,000; inhibition, % at 12.2 µM; AID 720704; in the data active = inhibition above about 11%;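 also: 0% = median of compound wells on plate and 100% = full blocker control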
Tb MetRS inh = blocks T. brucei methionyl-tRNA synthetase activity; purified T. brucei MetRS, ATP depletion, Kinase-Glo luminescence; hit rate 0.4% among 360,000; inhibition, % at 11.9 µM;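 active = inhibition above a per-plate cutoff of the control wells' mean inhibition plus 3 SD, cut at about 5.5% in these data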;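 also: 0% = DMSO wells median and 100% = median of wells with control inhibitor compound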
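System: purified T. brucei MetRS enzyme / Detection: Kinase-Glo luciferase luminescence reporting remaining unconsumed ATP / Medium: HEPES buffer with MgCl2, KCl, DTT, spermine, BSA, pyrophosphatase / Replication: singlicate, one well per compound / Evaluation: percent inhibition relative to median high and low control wells / Schedule: 2 h aminoacylation at 25 °C after 15 min preincubation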
PLC-gamma1 inh = PLC-gamma1 (human) inhibition, primary screen; purified PLC-gamma1, fluorogenic substrate, fluorescence; P19174; inhibition, % at 12.2 µM; hit rate 0.84% among 370,000; AID 720700
PLCg1 ctr = inhibits human PLC-gamma1 in PLC-beta3 counter-screen; shares compounds with PLC-gamma1 inh; inhibition, % at 12.3 µM; purified PLC-gamma1, fluorogenic substrate, fluorescence; AID 743258; hit rate 3.1% among 3,300
PLCbeta3 conf = confirmation of human PLC-beta3 inhibitors; hit rate 1% among 3,300; purified PLC-beta3, fluorogenic substrate fluorescence; AID 743261; inhibition, % at 12.3 µM; shares compounds with PLC-gamma1 inh; in the data active = inhibition above about 11%
* = called active by the depositor; nt = no result shown. A selection: hits, their analogues and other compounds. The true share with any hit is near 1.9%. Rule as the data show it, unless noted: active = inhibition above about 9.5%; inactive = the rest.

SMILES | HGIII-sPLA2 inh | DAGLB inh | PLC-beta3 inh | Tb MetRS inh | PLC-gamma1 inh | PLCg1 ctr | PLCbeta3 conf
C=CCOC(=O)N[C@@H](c1coc2ccccc2c1=O)[C@@H](C)/C=C/CC(=O)OC | 2.4 | nt | -4.7 | nt | -4.0 | nt | nt
CC(C)C[C@H](NC(=O)c1[nH]cnc1C(=O)N[C@H](C)c1ccccc1)C(=O)OCc1ccccc1 | -9.8 | 1.0 | 6.3 | -0.3 | 9.6* | -0.3 | -0.2
O=[N+]([O-])c1ccc(CN2CCOCCOCCN(Cc3ccc([N+](=O)[O-])cc3Cl)CCOCC2)c(Cl)c1 | 0.0 | nt | -2.2 | nt | 0.7 | nt | nt
COc1ccc(S(=O)(=O)N2CCC(C(=O)NCCN3CCOCC3)CC2)cc1 | 7.7 | -2.0 | -4.0 | -0.3 | 12.5* | -6.6 | -1.9
COc1cc(C=Nn2c(-c3ccccc3F)n[nH]c2=S)ccc1OCc1ccccc1 | -9.4 | nt | -1.8 | nt | 4.3 | nt | nt
CC1(C)CC(=O)N(CC(=O)N2CCN(Cc3ccc4c(c3)OCO4)CC2)c2ccccc2S1(=O)=O | 9.8 | nt | -0.7 | nt | -0.1 | nt | nt
COC(=O)c1ccc2nc(-c3cccc(Cl)c3)c(Cc3ccccc3C(F)(F)F)n2c1 | 3.5 | nt | -7.4 | nt | 0.5 | nt | nt
CCC(C)(c1nnnn1-c1c(C)cccc1C)N(N=O)c1ccccc1Cl (stereo not given) | -3.6 | -5.0 | 7.7 | -0.9 | 10.8* | 6.6 | -1.1
CCOC(=O)c1c(NC(=O)CSc2nnc(C)o2)sc(C)c1C | -7.4 | 4.3 | -1.5 | -0.6 | 9.7* | -4.2 | -0.7
CCC(C)[C@H](NC(=O)[C@H](CC(C)C)NC(=O)OC(C)(C)C)C(=O)N[C@@H](Cc1ccccc1)C(=O)OC (stereo not given in full) | 15.8 | nt | 0.3 | nt | 3.4 | nt | nt
CC(=O)c1c(C)n(CC(=O)NCc2ccc3c(c2)OCO3)c2ccccc12 | 2.3 | -6.0 | -4.8 | 0.4 | 11.4* | -7.3 | -2.0
Cc1nnc2sc(SCC(=O)N3CCCCC3)nn2c1=O | -0.6 | -0.1 | -3.2 | 0.5 | 11.7* | -6.9 | -0.9
O=C(CSc1nnc(SCc2cccc3ccccc23)s1)Nc1ccccc1-c1ccccc1 | -5.5 | nt | 2.1 | nt | 0.6 | nt | nt
Cc1ccc(C(=O)CSc2nnnn2-c2ccccc2)o1 | -52.1 | -2.6 | -0.8 | -0.3 | 10.9* | -4.6 | 0.5
Cc1ccccc1-c1noc(CCC(=O)NCCc2ccccc2)n1 | -15.3 | -5.4 | 0.6 | -0.7 | 10.3* | -3.5 | -2.0
NS(=O)(=O)c1cccc(NC(=O)COC(=O)C2CCN(S(=O)(=O)c3cccs3)CC2)c1 | 10.4 | -4.1 | -8.5 | -0.4 | 9.7* | -0.1 | -4.2
CCc1ccc(OCCOCC(O)CN(CCO)CCO)cc1 (stereo not given) | 6.7 | 2.8 | 11.4* | -0.3 | 4.0 | -9.6 | -4.6
CC(C)C[C@@H](CCCc1ccccc1)CCC(=O)N(c1ccccc1)c1ccccc1 | 4.9 | nt | 1.6 | nt | -1.6 | nt | nt
CC(=O)N1CCOc2ccc(S(=O)(=O)NCCc3ccc(Cl)cc3)cc21 | -8.3 | 2.2 | -1.9 | -0.5 | 5.6 | nt | nt
CCOC(=O)[C@H]1[C@H]2COc3ccccc3[C@@H]2N2C(=O)CNC(=O)[C@@]12C | 13.5 | 0.6 | 12.7* | -0.7 | 7.0 | -9.0 | -2.2
CN1C(=O)C[C@@](C#N)(C(=O)NCc2ccc3c(c2)OCO3)[C@H]1c1ccccc1 | 1.3 | nt | 2.2 | nt | 1.9 | nt | nt
COc1ccccc1C(=O)NC1CCCCN(Cc2cccc(C(F)(F)F)c2)C1=O (stereo not given) | -3.8 | nt | -1.6 | nt | 0.7 | nt | nt
O=C(CCCCCNC(=O)N1CCn2c1nc1ccccc12)NCc1ccc(F)cc1 | 8.9 | -2.5 | -0.1 | -0.7 | 11.2* | -5.1 | -3.8

Screening data (PubChem)
